pIC50: −log10 of the molar value. Activity calls are given as the source filed them. The calls are words filed in the database; no cut-off is given here.
Organism: Mus musculus
Test: Induction of neurogenesis in C57/BL6 mouse neural stem cells derived neurospheres isolated from adult ventricular-subventricular zone assessed as increase in neurosphere size at 1 to 5 uM measured after 4 days in presence of FGF or EGF by bright field microscopy analysis
Type: functional
Details: not given
Outline: (§1)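 Primary neurospheres from adult mouse V-SVZ neural stem and progenitor cells, cultured 4 days with FGF and EGF and compound at 1 or 5 µM; DMSO vehicle control, PF06447475 as reference LRRK2 inhibitor. Proliferation read as total neurosphere area per bright-field field by ImageJ macro, expressed relative to DMSO (=100); 6 fields per triplicate, three independent experiments, mean ± SEM.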

SMILES	Activity
N#Cc1cccc(-c2c[nH]c3ncnc(N4CCOCC4)c23)c1	Active
O=C(Nc1nc2ccccc2s1)c1ccc(N2CCOCC2)cc1	Active
O=C(Nc1nc2ccc(F)cc2s1)c1ccc(N2CCOCC2)cc1	Active
O=C(Nc1nc2ccc(Br)cc2s1)c1ccc(N2CCOCC2)cc1	Active
O=C(Nc1nc2ccc(F)cc2s1)c1ccccc1	Active

Biological target: Leucine-rich repeat serine/threonine-protein kinase 2 (Mus musculus) (UniProt Q5S006)
Sequence (Q5S006 whole entry): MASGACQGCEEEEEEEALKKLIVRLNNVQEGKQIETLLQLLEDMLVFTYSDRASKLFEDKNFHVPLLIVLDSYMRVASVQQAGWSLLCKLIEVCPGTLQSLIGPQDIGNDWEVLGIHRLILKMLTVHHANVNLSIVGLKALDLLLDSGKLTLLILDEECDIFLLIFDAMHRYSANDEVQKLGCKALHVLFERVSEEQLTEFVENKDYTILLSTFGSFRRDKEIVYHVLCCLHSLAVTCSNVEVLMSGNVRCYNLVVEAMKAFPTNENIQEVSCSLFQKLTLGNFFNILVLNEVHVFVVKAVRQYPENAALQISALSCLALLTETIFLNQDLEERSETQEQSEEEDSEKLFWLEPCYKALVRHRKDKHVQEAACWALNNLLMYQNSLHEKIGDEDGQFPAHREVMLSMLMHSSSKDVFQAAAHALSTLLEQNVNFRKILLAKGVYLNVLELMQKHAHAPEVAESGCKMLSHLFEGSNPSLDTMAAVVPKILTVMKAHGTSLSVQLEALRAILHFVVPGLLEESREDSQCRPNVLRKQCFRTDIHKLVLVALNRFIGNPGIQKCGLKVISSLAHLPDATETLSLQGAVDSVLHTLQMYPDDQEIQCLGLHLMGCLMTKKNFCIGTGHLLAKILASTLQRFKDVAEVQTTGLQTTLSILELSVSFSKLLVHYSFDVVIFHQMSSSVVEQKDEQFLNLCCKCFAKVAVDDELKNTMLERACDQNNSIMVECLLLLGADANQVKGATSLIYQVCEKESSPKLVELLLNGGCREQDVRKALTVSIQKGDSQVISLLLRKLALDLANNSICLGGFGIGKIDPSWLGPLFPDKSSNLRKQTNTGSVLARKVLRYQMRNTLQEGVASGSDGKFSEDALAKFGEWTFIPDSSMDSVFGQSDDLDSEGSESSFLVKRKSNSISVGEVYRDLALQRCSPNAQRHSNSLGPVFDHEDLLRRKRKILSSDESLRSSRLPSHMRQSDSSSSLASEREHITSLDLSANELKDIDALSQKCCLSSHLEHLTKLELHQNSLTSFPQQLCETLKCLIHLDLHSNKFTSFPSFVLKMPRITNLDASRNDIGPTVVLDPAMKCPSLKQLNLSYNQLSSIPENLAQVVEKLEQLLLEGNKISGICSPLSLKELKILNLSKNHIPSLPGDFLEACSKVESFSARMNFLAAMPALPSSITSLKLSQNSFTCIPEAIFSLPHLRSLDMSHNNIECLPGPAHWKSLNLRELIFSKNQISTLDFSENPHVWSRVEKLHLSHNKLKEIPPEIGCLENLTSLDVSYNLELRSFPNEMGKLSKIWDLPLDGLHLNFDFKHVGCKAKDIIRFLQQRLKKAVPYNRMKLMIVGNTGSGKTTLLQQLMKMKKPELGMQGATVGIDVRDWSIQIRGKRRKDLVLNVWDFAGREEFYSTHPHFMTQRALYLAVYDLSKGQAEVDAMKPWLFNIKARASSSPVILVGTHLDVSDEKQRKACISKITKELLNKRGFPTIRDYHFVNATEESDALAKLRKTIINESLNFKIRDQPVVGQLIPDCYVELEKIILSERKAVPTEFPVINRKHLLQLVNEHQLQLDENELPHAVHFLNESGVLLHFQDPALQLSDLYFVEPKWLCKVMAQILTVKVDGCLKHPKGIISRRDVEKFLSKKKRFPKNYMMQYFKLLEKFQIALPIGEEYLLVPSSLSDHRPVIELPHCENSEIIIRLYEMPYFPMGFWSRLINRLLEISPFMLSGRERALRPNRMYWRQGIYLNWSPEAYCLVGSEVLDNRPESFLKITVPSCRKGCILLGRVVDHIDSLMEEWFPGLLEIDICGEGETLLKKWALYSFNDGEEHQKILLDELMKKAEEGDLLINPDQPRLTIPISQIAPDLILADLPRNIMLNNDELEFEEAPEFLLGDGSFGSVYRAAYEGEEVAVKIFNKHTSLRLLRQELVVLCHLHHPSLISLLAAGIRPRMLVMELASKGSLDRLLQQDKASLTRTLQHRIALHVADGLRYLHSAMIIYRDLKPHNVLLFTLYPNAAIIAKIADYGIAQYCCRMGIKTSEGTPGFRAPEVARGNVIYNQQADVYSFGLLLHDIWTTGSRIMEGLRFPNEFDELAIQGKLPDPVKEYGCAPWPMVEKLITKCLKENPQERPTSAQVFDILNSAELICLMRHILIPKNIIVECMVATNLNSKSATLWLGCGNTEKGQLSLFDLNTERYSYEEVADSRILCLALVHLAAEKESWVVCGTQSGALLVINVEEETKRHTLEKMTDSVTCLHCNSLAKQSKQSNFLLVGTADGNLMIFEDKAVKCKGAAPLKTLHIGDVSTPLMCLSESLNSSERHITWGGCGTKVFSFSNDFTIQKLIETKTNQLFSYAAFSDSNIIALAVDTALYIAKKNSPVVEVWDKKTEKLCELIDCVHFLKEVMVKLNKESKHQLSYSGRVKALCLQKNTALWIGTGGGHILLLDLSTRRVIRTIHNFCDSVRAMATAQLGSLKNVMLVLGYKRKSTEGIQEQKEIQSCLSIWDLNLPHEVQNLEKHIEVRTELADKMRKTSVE
Test: Inhibition of LRRK2 in C57/BL6 mouse neural stem cells derived neurospheres isolated from adult ventricular-subventricular zone assessed as reduction in Rab10 phosphorylation at 10 uM using Rab10 as substrate measured after 7 days in presence of mitogens by Western blot analysis
Details: not given
Outline: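 Neurosphere cultures from adult mouse SVZ (2 male mice) grown 7 days with mitogens, treated with compound at 10 µM or DMSO. Cell pellets immunoblotted with monoclonal anti-phospho-Rab10 (T73); p-Rab10 quantified over three experiments, mean ± SEM.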

SMILES	inhibition
O=C(Nc1nc2ccccc2s1)c1ccc(N2CCOCC2)cc1	Active
O=C(Nc1nc2ccc(Br)cc2s1)c1ccc(N2CCOCC2)cc1	Active

Biological target: T1, Leucine-rich repeat serine/threonine-protein kinase 2 (Homo sapiens, UniProt Q5S007)
T1 sequence (Q5S007 whole entry): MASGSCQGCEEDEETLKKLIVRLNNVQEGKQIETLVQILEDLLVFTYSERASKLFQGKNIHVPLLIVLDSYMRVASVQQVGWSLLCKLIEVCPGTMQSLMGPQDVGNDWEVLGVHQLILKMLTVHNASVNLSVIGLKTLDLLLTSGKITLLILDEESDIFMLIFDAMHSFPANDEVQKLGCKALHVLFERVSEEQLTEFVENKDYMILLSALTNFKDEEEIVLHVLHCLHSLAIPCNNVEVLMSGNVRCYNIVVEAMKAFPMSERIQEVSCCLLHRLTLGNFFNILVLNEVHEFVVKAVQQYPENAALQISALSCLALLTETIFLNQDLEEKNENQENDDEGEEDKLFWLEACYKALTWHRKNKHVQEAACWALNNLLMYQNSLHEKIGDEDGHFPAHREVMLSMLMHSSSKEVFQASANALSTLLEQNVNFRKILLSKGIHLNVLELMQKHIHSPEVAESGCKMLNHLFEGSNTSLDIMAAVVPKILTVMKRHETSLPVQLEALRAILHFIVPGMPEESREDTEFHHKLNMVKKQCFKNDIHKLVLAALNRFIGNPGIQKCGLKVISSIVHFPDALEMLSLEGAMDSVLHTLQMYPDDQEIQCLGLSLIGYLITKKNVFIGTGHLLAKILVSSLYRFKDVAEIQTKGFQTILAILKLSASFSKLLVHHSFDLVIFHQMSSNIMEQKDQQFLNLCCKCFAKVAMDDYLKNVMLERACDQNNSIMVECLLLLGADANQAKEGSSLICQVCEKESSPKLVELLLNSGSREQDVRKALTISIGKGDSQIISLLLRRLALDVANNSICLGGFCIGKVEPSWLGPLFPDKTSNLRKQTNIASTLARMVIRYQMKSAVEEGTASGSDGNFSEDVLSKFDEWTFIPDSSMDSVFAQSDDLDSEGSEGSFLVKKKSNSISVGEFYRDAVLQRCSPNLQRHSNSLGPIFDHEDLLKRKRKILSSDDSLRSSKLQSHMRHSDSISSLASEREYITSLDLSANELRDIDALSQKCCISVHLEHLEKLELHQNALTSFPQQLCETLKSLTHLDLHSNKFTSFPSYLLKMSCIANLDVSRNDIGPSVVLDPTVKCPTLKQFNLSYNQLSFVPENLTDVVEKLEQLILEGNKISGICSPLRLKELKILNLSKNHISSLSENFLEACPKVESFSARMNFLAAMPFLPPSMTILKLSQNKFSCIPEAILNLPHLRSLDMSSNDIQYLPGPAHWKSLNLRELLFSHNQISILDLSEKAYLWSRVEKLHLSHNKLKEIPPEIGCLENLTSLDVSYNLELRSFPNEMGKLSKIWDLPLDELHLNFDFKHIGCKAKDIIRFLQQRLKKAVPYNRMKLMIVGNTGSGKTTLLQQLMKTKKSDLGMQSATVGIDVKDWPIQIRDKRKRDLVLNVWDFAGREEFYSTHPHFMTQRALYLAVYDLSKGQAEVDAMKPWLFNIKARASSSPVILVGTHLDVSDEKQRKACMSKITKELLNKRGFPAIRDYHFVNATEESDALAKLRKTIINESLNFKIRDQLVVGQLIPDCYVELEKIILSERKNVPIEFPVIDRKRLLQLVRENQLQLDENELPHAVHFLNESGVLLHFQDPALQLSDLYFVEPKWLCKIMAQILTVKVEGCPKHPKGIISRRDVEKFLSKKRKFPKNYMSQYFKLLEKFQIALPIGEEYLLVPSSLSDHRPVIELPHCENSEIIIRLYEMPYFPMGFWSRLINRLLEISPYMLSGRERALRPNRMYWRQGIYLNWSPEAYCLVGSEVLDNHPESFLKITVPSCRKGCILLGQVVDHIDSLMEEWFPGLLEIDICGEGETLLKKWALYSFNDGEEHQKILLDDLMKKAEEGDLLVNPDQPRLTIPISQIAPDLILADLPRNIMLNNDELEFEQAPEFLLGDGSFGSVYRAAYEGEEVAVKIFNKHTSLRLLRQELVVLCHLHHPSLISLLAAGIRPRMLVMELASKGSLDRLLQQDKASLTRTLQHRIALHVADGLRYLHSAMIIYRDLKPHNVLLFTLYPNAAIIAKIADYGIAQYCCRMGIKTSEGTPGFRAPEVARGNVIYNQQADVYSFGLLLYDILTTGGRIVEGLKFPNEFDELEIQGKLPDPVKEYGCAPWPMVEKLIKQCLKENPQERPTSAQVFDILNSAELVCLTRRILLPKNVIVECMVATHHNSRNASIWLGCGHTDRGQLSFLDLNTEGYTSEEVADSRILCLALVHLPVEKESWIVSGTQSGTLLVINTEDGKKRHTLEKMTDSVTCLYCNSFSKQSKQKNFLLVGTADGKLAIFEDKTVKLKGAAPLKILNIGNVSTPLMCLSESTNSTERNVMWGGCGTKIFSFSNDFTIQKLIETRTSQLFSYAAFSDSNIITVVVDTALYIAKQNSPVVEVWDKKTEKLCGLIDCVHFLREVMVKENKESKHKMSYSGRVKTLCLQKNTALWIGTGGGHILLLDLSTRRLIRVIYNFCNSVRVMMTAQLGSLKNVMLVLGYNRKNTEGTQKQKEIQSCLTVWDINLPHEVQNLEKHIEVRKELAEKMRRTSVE
Test: (§2) Inhibition of LRRK2 in human iPSC derived neuronal progenitor cells stably expressing TCF/LEF luciferase reporter gene assessed as modulation of Wnt/beta-catenin signaling pathway by measuring TCF/LEF dependent beta-catenin mediated transcriptional activity measured after 24 hrs in presence of Wnt3a by Steady-Glo luciferase assay relative to control
Details: not given
Outline: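 TCF/LEF luciferase reporter activity measured with Wnt3a supplied as conditioned medium from Wnt3a-expressing cells. Compounds screened at 1 and 10 µM. For dose curves, serial dilutions spanned 0.01–20.00 µM, with each concentration repeated eight times. Values are fold increase over DMSO vehicle (average ± SD for the curves).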

SMILES	inhibition
Cc1cnc(-c2cnc(NCCNc3ccc(C#N)cn3)nc2-c2ccc(Cl)cc2Cl)[nH]1	Dose-dependent effect
O=C(Nc1nc2ccccc2s1)c1ccc(N2CCOCC2)cc1	Dose-dependent effect
O=C(Nc1nc2ccc(F)cc2s1)c1ccc(N2CCOCC2)cc1	Dose-dependent effect
O=C(Nc1nc2ccc(Br)cc2s1)c1ccc(N2CCOCC2)cc1	Dose-dependent effect
O=C(Nc1nc2ccc(F)cc2s1)c1ccccc1	Dose-dependent effect

Biological target: T1, Leucine-rich repeat serine/threonine-protein kinase 2
Test: as §2, with “activity at 1 uM” for “activity”
Details: not given
Outline: (§3)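 TCF/LEF luciferase reporter assay in human cells stimulated with Wnt3a supplied as Wnt3a-expressing cell conditioned medium; compounds at fixed 1 or 10 µM. Reporter activity expressed as fold increase over DMSO vehicle.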

SMILES	fold change (FC)
CC(C)c1ccc2nc(NC(=O)c3ccc(N4CCOCC4)cc3)sc2c1	1.19
Cc1ccc2nc(NC(=O)c3ccc(N4CCOCC4)cc3)sc2c1	1.76
O=C(Nc1nc2ccccc2s1)c1ccc(N2CCOCC2)cc1	3.25
O=C(Nc1nc2ccc(F)cc2s1)c1ccc(N2CCOCC2)cc1	1.58
O=C(Nc1nc2ccc(Br)cc2s1)c1ccc(N2CCOCC2)cc1	1.25
O=C(Nc1nc2ccc(F)cc2s1)c1ccccc1	1.43

Biological target: T1, Leucine-rich repeat serine/threonine-protein kinase 2
Test: Inhibition of wild type human GST-tagged LRRK2 (970 to 2527 residues) expressed in baculovirus expression system assessed as reduction in ADP formation using LRRKtide as substrate measured after 1 hr in presence of ATP by Adapta assay
Details: not given
Outline: (§4)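 Fluorescence immunoassay detecting ADP formed in the kinase reaction. Dose-response run at ten concentrations per compound in two independent experiments. IC50 given ± standard deviation.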

SMILES	pIC50
O=C(Nc1nc2ccc(C(F)(F)F)cc2s1)c1ccc(N2CCOCC2)cc1	5.64
CCOc1ccc2nc(NC(=O)c3ccc(N4CCOCC4)cc3)sc2c1	6.52
CC(C)c1ccc2nc(NC(=O)c3ccc(N4CCOCC4)cc3)sc2c1	5.46
Cc1ccc2nc(NC(=O)c3ccc(N4CCOCC4)cc3)sc2c1	6.32
O=C(Nc1nc2ccc(F)cc2s1)c1ccc(N2CCOCC2)cc1	6.77
O=C(Nc1nc2ccc(Br)cc2s1)c1ccc(N2CCOCC2)cc1	6.29
O=C(Nc1nc2ccc(F)cc2s1)c1ccccc1	6.28

Test system: not listed separately
Test: Permeability of compound in PBS/EtOH buffer (7:3) at 100 ul and pH 7.4 after 2 hrs and 30 mins by UV plate reader based PAMPA-BBB assay
Type: ADME
Details: read-out: permeability
Outline: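 PAMPA-BBB using porcine brain lipid membrane; in vitro permeability (Pe) determined alongside ten commercial drugs whose reported Pe values validated the assay; compounds classed CNS+ from Pe.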

SMILES	Papp at 2.5 h
CC(C)c1ccc2nc(NC(=O)c3ccc(N4CCOCC4)cc3)sc2c1	4.3 ×10⁻⁶ cm/s
O=C(Nc1nc2ccc(Br)cc2s1)c1ccc(N2CCOCC2)cc1	4.2 ×10⁻⁶ cm/s
O=C(Nc1nc2ccc(F)cc2s1)c1ccccc1	15 ×10⁻⁶ cm/s

Biological target: T1, Leucine-rich repeat serine/threonine-protein kinase 2
Test: as §2, with “activity at 10 uM” for “activity”
Details: not given
Outline: as §3

SMILES	fold change (FC)
CC(C)c1ccc2nc(NC(=O)c3ccc(N4CCOCC4)cc3)sc2c1	1.22
Cc1ccc2nc(NC(=O)c3ccc(N4CCOCC4)cc3)sc2c1	1.79
O=C(Nc1nc2ccccc2s1)c1ccc(N2CCOCC2)cc1	2.2
O=C(Nc1nc2ccc(F)cc2s1)c1ccc(N2CCOCC2)cc1	2
O=C(Nc1nc2ccc(Br)cc2s1)c1ccc(N2CCOCC2)cc1	2
O=C(Nc1nc2ccc(F)cc2s1)c1ccccc1	2.29

Biological target: Leucine-rich repeat serine/threonine-protein kinase 2 (Homo sapiens, UniProt Q5S007, G2019S)
Sequence (Q5S007 whole entry G2019S, the tested form may be a part): as the sequence (Q5S007 whole entry) above, with G2019S counted along it
Test: Inhibition of human GST-tagged LRRK2 G2019S mutant (970 to 2527 residues) expressed in baculovirus expression system assessed as reduction in ADP formation using LRRKtide as substrate measured after 1 hr in presence of ATP by Adapta assay
Details: not given
Outline: as §4

SMILES	pIC50
O=C(Nc1nc2ccc(C(F)(F)F)cc2s1)c1ccc(N2CCOCC2)cc1	6.55
CC(C)c1ccc2nc(NC(=O)c3ccc(N4CCOCC4)cc3)sc2c1	5.95
O=C(Nc1nc2ccccc2s1)c1ccc(N2CCOCC2)cc1	6.43
O=C(Nc1nc2ccc(F)cc2s1)c1ccc(N2CCOCC2)cc1	6.74
O=C(Nc1nc2ccc(Br)cc2s1)c1ccc(N2CCOCC2)cc1	6.59
O=C(Nc1nc2ccc(F)cc2s1)c1ccccc1	6.28

Biological target: Leucine-rich repeat serine/threonine-protein kinase 2 (Mus musculus) (UniProt Q5S006)
Test: Inhibition of LRRK2 in C57/BL6 mouse neural stem cells derived neurospheres isolated from adult ventricular-subventricular zone assessed as increase in neurosphere proliferation at 1 uM measured after 4 days presence of FGF or EGF by bright field microscopy analysis
Details: not given

SMILES	inhibition
O=C(Nc1nc2ccccc2s1)c1ccc(N2CCOCC2)cc1	Active
O=C(Nc1nc2ccc(Br)cc2s1)c1ccc(N2CCOCC2)cc1	Active

Organism: Mus musculus
Test: Induction of neurogenesis in C57/BL6 mouse neuronal progenitor cells derived neurospheres isolated from adult ventricular-subventricular zone assessed as increase in neurosphere size at 1 to 5 uM measured after 4 days in presence of FGF or EGF by bright field microscopy analysis
Type: functional
Details: not given
Outline: as §1

SMILES	Activity
N#Cc1cccc(-c2c[nH]c3ncnc(N4CCOCC4)c23)c1	Active
O=C(Nc1nc2ccccc2s1)c1ccc(N2CCOCC2)cc1	Active
O=C(Nc1nc2ccc(F)cc2s1)c1ccc(N2CCOCC2)cc1	Active
O=C(Nc1nc2ccc(Br)cc2s1)c1ccc(N2CCOCC2)cc1	Active
O=C(Nc1nc2ccc(F)cc2s1)c1ccccc1	Active

Test system: not listed separately
Test: Induction of neurogenesis in C57/BL6 mouse neural stem cells derived neurospheres isolated from adult ventricular-subventricular zone assessed as increase in total area of neurosphere at 1 to 5 uM measured after 4 days in presence of FGF or EGF by bright field microscopy analysis relative to control
Type: functional
Details: not given
Outline: as §1

SMILES	fold change (FC)
N#Cc1cccc(-c2c[nH]c3ncnc(N4CCOCC4)c23)c1	1.8 - 2.4
O=C(Nc1nc2ccccc2s1)c1ccc(N2CCOCC2)cc1	1.8 - 2.4
O=C(Nc1nc2ccc(F)cc2s1)c1ccc(N2CCOCC2)cc1	1.8 - 2.4
O=C(Nc1nc2ccc(Br)cc2s1)c1ccc(N2CCOCC2)cc1	1.8 - 2.4
O=C(Nc1nc2ccc(F)cc2s1)c1ccccc1	1.8 - 2.4

Biological target: Leucine-rich repeat serine/threonine-protein kinase 2 (Mus musculus) (UniProt Q5S006)
Test: Inhibition of LRRK2 in C57/BL6 mouse neural stem cells derived neurospheres isolated from adult ventricular-subventricular zone assessed as differentiation of neurospheres forming CNPase positive oligodendrocytes at 1 uM treated for 6 days and measured on day 7 by bisbenzimide staining based confocal microscopy
Details: not given
Outline: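 Dissociated adult V-SVZ neurosphere cells plated on poly-ornithine/fibronectin and cultured 6 days without mitogens with compound at 1 µM, PF-475 reference, DMSO control; fixed day 7. Immunostained for CNPase (oligodendrocytes), β3-tubulin, GFAP, bisbenzimide nuclei; confocal counts of positive cells as % of total; 4 fields per triplicate, two independent experiments, mean ± SEM.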

SMILES	inhibition
O=C(Nc1nc2ccccc2s1)c1ccc(N2CCOCC2)cc1	Active
O=C(Nc1nc2ccc(Br)cc2s1)c1ccc(N2CCOCC2)cc1	Active

Biological target: T1, Leucine-rich repeat serine/threonine-protein kinase 2
Test: Inhibition of wild-type human partial length LRRK2 (H970 to E2527 residues) expressed in mammalian expression system at 10 uM by Kinomescan method relative to control
Details: not given

SMILES	inhibition
O=C(Nc1nc2ccccc2s1)c1ccc(N2CCOCC2)cc1	< 35%

Biological target: T1, Leucine-rich repeat serine/threonine-protein kinase 2
Test: Inhibition of LRRK2 in human iPSC derived neuronal progenitor cells stably expressing TCF/LEF luciferase reporter gene assessed as increase in AXIN2 mRNA expression in absence of Wnt3a by TaqMan probe based RT-PCR analysis
Details: not given

SMILES	inhibition
O=C(Nc1nc2ccccc2s1)c1ccc(N2CCOCC2)cc1	inactive
O=C(Nc1nc2ccc(F)cc2s1)c1ccc(N2CCOCC2)cc1	inactive
O=C(Nc1nc2ccc(Br)cc2s1)c1ccc(N2CCOCC2)cc1	inactive
O=C(Nc1nc2ccc(F)cc2s1)c1ccccc1	inactive

Test system: Leucine-rich repeat serine/threonine-protein kinase 2 (Homo sapiens), Q5S007 [G2019S]
Sequence (Q5S007 whole entry G2019S, the tested form may be a part): as the sequence (Q5S007 whole entry) above, with G2019S counted along it
Test: Inhibition of human GST-tagged LRRK2 G2019S mutant (970 to 2527 residues) expressed in baculovirus expression system assessed as reduction in ADP formation at 10 uM using LRRKtide as substrate measured after 1 hr in presence of ATP by Adapta assay relative to control
Details: not given
Outline: (§5)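 Fluorescence immunoassay detecting ADP formed by the kinase reaction. Each compound screened at a single fixed concentration of 10 µM and reported as percent inhibition.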

SMILES	inhibition
O=C(Nc1nc2ccc(C(F)(F)F)cc2s1)c1ccc(N2CCOCC2)cc1	69%
CCOc1ccc2nc(NC(=O)c3ccc(N4CCOCC4)cc3)sc2c1	85%
CC(C)c1ccc2nc(NC(=O)c3ccc(N4CCOCC4)cc3)sc2c1	70%
Cc1ccc2nc(NC(=O)c3ccc(N4CCOCC4)cc3)sc2c1	71%
O=C(Nc1nc2ccccc2s1)c1ccc(N2CCOCC2)cc1	85%
O=C(Nc1nc2ccc(F)cc2s1)c1ccc(N2CCOCC2)cc1	55%
O=C(Nc1nc2ccc(Br)cc2s1)c1ccc(N2CCOCC2)cc1	70%
O=C(Nc1nc2ccc(F)cc2s1)c1ccccc1	79%

Biological target: T1, Leucine-rich repeat serine/threonine-protein kinase 2
Test: Inhibition of LRRK2 in human iPSC derived neuronal progenitor cells stably expressing TCF/LEF luciferase reporter gene assessed as increase in AXIN2 mRNA expression in presence of Wnt3a by TaqMan probe based RT-PCR analysis
Details: not given

SMILES	inhibition
O=C(Nc1nc2ccccc2s1)c1ccc(N2CCOCC2)cc1	Active
O=C(Nc1nc2ccc(F)cc2s1)c1ccc(N2CCOCC2)cc1	Active
O=C(Nc1nc2ccc(Br)cc2s1)c1ccc(N2CCOCC2)cc1	Active
O=C(Nc1nc2ccc(F)cc2s1)c1ccccc1	Active

Biological target: T1, Leucine-rich repeat serine/threonine-protein kinase 2
Test: Inhibition of wild type human GST-tagged LRRK2 (970 to 2527 residues) expressed in baculovirus expression system assessed as reduction in ADP formation at 10 uM using LRRKtide as substrate measured after 1 hr in presence of ATP by Adapta assay relative to control
Details: not given
Outline: as §5

SMILES	inhibition
O=C(Nc1nc2ccc(C(F)(F)F)cc2s1)c1ccc(N2CCOCC2)cc1	51%
CCOc1ccc2nc(NC(=O)c3ccc(N4CCOCC4)cc3)sc2c1	80%
CC(C)c1ccc2nc(NC(=O)c3ccc(N4CCOCC4)cc3)sc2c1	48%
Cc1ccc2nc(NC(=O)c3ccc(N4CCOCC4)cc3)sc2c1	61%
O=C(Nc1nc2ccccc2s1)c1ccc(N2CCOCC2)cc1	75%
O=C(Nc1nc2ccc(F)cc2s1)c1ccc(N2CCOCC2)cc1	66%
O=C(Nc1nc2ccc(Br)cc2s1)c1ccc(N2CCOCC2)cc1	75%
O=C(Nc1nc2ccc(F)cc2s1)c1ccccc1	81%
